Measured values published in the RNAGym collection of RNA variant scans (doi:10.1002/anie.201605470).

B1: Osa-1-4 twister ribozyme (parent)
chain: CCGCCUAACACUGCCAAUGCCGGUCCCAAGCCCGGAUAAAAGUGGAGGGGGCGG

Variants of: B1
Test: self-cleavage, relative activity (ratio to wild type); higher = more cleavage; co-transcriptional
Method in brief: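 In vitro transcription at 37 °C for 2 h allowed the twister ribozyme to cleave itself as it was made. Its 54-nucleotide Oryza sativa template had been synthesised with 97 % wild-type base and 1 % of each other base at the 48 positions downstream of the cleavage site. A template-switching oligonucleotide was used for reverse transcription, followed by PCR amplification and deep sequencing. Whether reads carried upstream sequence set the cleavage status, and relative activity is the fraction cleaved normalised to wild type.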

| Variant | self-cleavage |
| --- | --- |
| CCGCCUAACACUGCCAAUGCCGGUCCCUAGCCCGGAUAAAAGUGGAGGGGGCUG [A28U G53U] | 0.15 |
| CCGCCUAACACUGCCAAUGCCGGUCCCUAGCCCGGAUAAAAGUGGAGGGGGCGA [A28U G54A] | 0.66 |
| CCGCCUAACACUGCCAAUGCCGGUCCCUAGCCCGGAUAAAAGUGGAGGGGGCGC [A28U G54C] | 0.71 |
| CCGCCUAACACUGCCAAUGCCGGUCCCUAGCCCGGAUAAAAGUGGAGGGGGCGU [A28U G54U] | 0.72 |
| CCGCCUAACACAGCCAAUGCCGGUCCCUAGCCCGGAUAAAAGUGGAGGGGGCGG [A28U U12A] | 0.38 |
| CCGCCUAACACCGCCAAUGCCGGUCCCUAGCCCGGAUAAAAGUGGAGGGGGCGG [A28U U12C] | 0.13 |
| CCGCCUAACACGGCCAAUGCCGGUCCCUAGCCCGGAUAAAAGUGGAGGGGGCGG [A28U U12G] | 0.11 |
| CCGCCUAACACUGCCAAAGCCGGUCCCUAGCCCGGAUAAAAGUGGAGGGGGCGG [A28U U18A] | 0.91 |
| CCGCCUAACACUGCCAACGCCGGUCCCUAGCCCGGAUAAAAGUGGAGGGGGCGG [A28U U18C] | 0.73 |
| CCGCCUAACACUGCCAAGGCCGGUCCCUAGCCCGGAUAAAAGUGGAGGGGGCGG [A28U U18G] | 0.91 |
| CCGCCUAACACUGCCAAUGCCGGACCCUAGCCCGGAUAAAAGUGGAGGGGGCGG [A28U U24A] | 0.08 |
| CCGCCUAACACUGCCAAUGCCGGCCCCUAGCCCGGAUAAAAGUGGAGGGGGCGG [A28U U24C] | 0.09 |
| CCGCCUAACACUGCCAAUGCCGGGCCCUAGCCCGGAUAAAAGUGGAGGGGGCGG [A28U U24G] | 0.02 |
| CCGCCUAACACUGCCAAUGCCGGUCCCUAGCCCGGAAAAAAGUGGAGGGGGCGG [A28U U37A] | 0.68 |
| CCGCCUAACACUGCCAAUGCCGGUCCCUAGCCCGGACAAAAGUGGAGGGGGCGG [A28U U37C] | 0.97 |
| CCGCCUAACACUGCCAAUGCCGGUCCCUAGCCCGGAGAAAAGUGGAGGGGGCGG [A28U U37G] | 0.97 |
| CCGCCUAACACUGCCAAUGCCGGUCCCUAGCCCGGAUAAAAGAGGAGGGGGCGG [A28U U43A] | 0.28 |
| CCGCCUAACACUGCCAAUGCCGGUCCCUAGCCCGGAUAAAAGCGGAGGGGGCGG [A28U U43C] | 0.15 |
| CCGCCUAACACUGCCAAUGCCGGUCCCUAGCCCGGAUAAAAGGGGAGGGGGCGG [A28U U43G] | 0.15 |
| CCGCCUAACACUGCCAAUGCCGGUCCCACGCCCGGAUAAAAGUGGAGGGGGCGG [A29C] | 0.05 |
| CCGCCUCACACUGCCAAUGCCGGUCCCACGCCCGGAUAAAAGUGGAGGGGGCGG [A29C A7C] | 0.03 |
| CCGCCUGACACUGCCAAUGCCGGUCCCACGCCCGGAUAAAAGUGGAGGGGGCGG [A29C A7G] | 0.03 |
| CCGCCUUACACUGCCAAUGCCGGUCCCACGCCCGGAUAAAAGUGGAGGGGGCGG [A29C A7U] | 0.01 |
| CCGCCUACCACUGCCAAUGCCGGUCCCACGCCCGGAUAAAAGUGGAGGGGGCGG [A29C A8C] | 0.04 |
| CCGCCUAGCACUGCCAAUGCCGGUCCCACGCCCGGAUAAAAGUGGAGGGGGCGG [A29C A8G] | 0.03 |

| Variant | self-cleavage |
| --- | --- |
| CCGCCUAUCACUGCCAAUGCCGGUCCCACGCCCGGAUAAAAGUGGAGGGGGCGG [A29C A8U] | 0.02 |
| CCGCCUAACACUGCCAAUGCCGGUCCCACGCCCGGCUAAAAGUGGAGGGGGCGG [A29C A36C] | 0.03 |
| CCGCCUAACACUGCCAAUGCCGGUCCCACGCCCGGGUAAAAGUGGAGGGGGCGG [A29C A36G] | 0.07 |
| CCGCCUAACACUGCCAAUGCCGGUCCCACGCCCGGUUAAAAGUGGAGGGGGCGG [A29C A36U] | 0.04 |
| CCGCCUAACACUGCCAAUGCCGGUCCCACGCCCGGAUCAAAGUGGAGGGGGCGG [A29C A38C] | 0.04 |
| CCGCCUAACACUGCCAAUGCCGGUCCCACGCCCGGAUGAAAGUGGAGGGGGCGG [A29C A38G] | 0.04 |
| CCGCCUAACACUGCCAAUGCCGGUCCCACGCCCGGAUUAAAGUGGAGGGGGCGG [A29C A38U] | 0.03 |
| CCGCCUAACACUGCCAAUGCCGGUCCCACGCCCGGAUACAAGUGGAGGGGGCGG [A29C A39C] | 0.04 |
| CCGCCUAACACUGCCAAUGCCGGUCCCACGCCCGGAUAGAAGUGGAGGGGGCGG [A29C A39G] | 0.03 |
| CCGCCUAACACUGCCAAUGCCGGUCCCACGCCCGGAUAUAAGUGGAGGGGGCGG [A29C A39U] | 0.03 |
| CCGCCUAACACUGCCAAUGCCGGUCCCACGCCCGGAUAACAGUGGAGGGGGCGG [A29C A40C] | 0.02 |
| CCGCCUAACACUGCCAAUGCCGGUCCCACGCCCGGAUAAGAGUGGAGGGGGCGG [A29C A40G] | 0.02 |
| CCGCCUAACACUGCCAAUGCCGGUCCCACGCCCGGAUAAUAGUGGAGGGGGCGG [A29C A40U] | 0.04 |
| CCGCCUAACACUGCCAAUGCCGGUCCCACGCCCGGAUAAACGUGGAGGGGGCGG [A29C A41C] | 0.05 |
| CCGCCUAACACUGCCAAUGCCGGUCCCACGCCCGGAUAAAGGUGGAGGGGGCGG [A29C A41G] | 0.04 |
| CCGCCUAACACUGCCAAUGCCGGUCCCACGCCCGGAUAAAUGUGGAGGGGGCGG [A29C A41U] | 0.05 |
| CCGCCUAACACUGCCAAUGCCGGUCCCACGCCCGGAUAAAAGUGGCGGGGGCGG [A29C A46C] | 0.02 |
| CCGCCUAACACUGCCAAUGCCGGUCCCACGCCCGGAUAAAAGUGGGGGGGGCGG [A29C A46G] | 0.02 |
| CCGCCUAACACUGCCAAUGCCGGUCCCACGCCCGGAUAAAAGUGGUGGGGGCGG [A29C A46U] | 0.02 |
| CCGCCUAAAACUGCCAAUGCCGGUCCCACGCCCGGAUAAAAGUGGAGGGGGCGG [A29C C9A] | 0.02 |
| CCGCCUAAGACUGCCAAUGCCGGUCCCACGCCCGGAUAAAAGUGGAGGGGGCGG [A29C C9G] | 0.05 |
| CCGCCUAAUACUGCCAAUGCCGGUCCCACGCCCGGAUAAAAGUGGAGGGGGCGG [A29C C9U] | 0.02 |
| CCGCCUAACAAUGCCAAUGCCGGUCCCACGCCCGGAUAAAAGUGGAGGGGGCGG [A29C C11A] | 0.04 |
| CCGCCUAACAGUGCCAAUGCCGGUCCCACGCCCGGAUAAAAGUGGAGGGGGCGG [A29C C11G] | 0.02 |
